Two compounds from ChEMBL document CHEMBL1152250, “Novel and orally active 5-(1,3,4-oxadiazol-2-yl)pyrimidine derivatives as selective FLT3 inhibitors” (Bioorg Med Chem Lett, 2008) can be followed below.

Data set [1] in a line: Antiproliferative activity against human ML1 cells after 72 hrs by WST-1 assay. It counts as functional. Particulars: ML1, 72 h. The method, boiled down: (§1)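 Cells kept in RPMI1640 with 10% heat-inactivated FBS, 1% penicillin and 1% streptomycin, seeded in 96-well plates and exposed to test compounds for 72 h. Viability read with WST-1 reagent. GI50 is the mean ± SEM of three experiments.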
A general note: Tetrazolium assays rely on reduction of a dye to a coloured formazan, in cell work by metabolically active cells.

A short description of data set [2]: Antiproliferative activity against human HMC1 cells expressing FLT-D835Y mutant after 72 hrs by WST-1 assay. It counts as functional. The conditions noted are these: HMC1, 72 h. The gist of the method: as §1
The test system of data set [3] is MOLM-13. Kind of data set: Antitumor activity against human MOLM13 cells xenografted in SCID mouse assessed as minimal regressive tumor volume ratio at 100 mg/kg, po bid treated for 5 days measured after 4 days relative to control. In kind it is functional. The method, boiled down: (§2)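 SCID mice bearing subcutaneous MOLM-13 xenografts, 5 per group, dosed orally b.i.d. for 5 days. […] is the mean tumour volume ratio, treated to control. Regression is the mean tumour volume relative to the initial volume on day 0. Mortality and body weight were also recorded.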

The test system of data set [4] is MOLM-13. Kind of data set: Antitumor activity against human MOLM13 cells xenografted in SCID mouse assessed as tumor volume ratio at 200 mg/kg, po bid treated for 5 days measured after 10 days relative to control. In kind it is functional. The gist of the method: as §2
On the technique in general: Xenograft models place foreign cells or tissue in a host animal.

The subject of another data set is Liver microsomes. Kind of data set: Metabolic stability in human liver microsomes assessed as intrinsic clearance. It counts as ADME, Microsome. The method, boiled down: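 Pooled human liver microsomes (0.2 mg protein/mL) with test compound at 0.1 or 1 μmol/L, 5 mmol/L NADPH, 100 mmol/L phosphate buffer pH 7.4, 6 mmol/L MgCl2 and 0.1 mmol/L EDTA. Cosolvent was DMSO (0.01 or 0.001 vol%) or methanol (1 vol%). Incubated at 37 °C for a fixed time, n = 1 or 2. Stopped with CH3CN containing internal standard and analysed by LC-MS or LC-MS/MS. Intrinsic clearance calculated from percent remaining.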
On the technique in general: Liver microsomes are vesicles of endoplasmic reticulum, rich in cytochrome P450 enzymes.

The subject of data set [5] is MOLM-13. Description: Antiproliferative activity against human MOLM13 cells after 72 hrs by WST-1 assay. In kind it is functional. Particulars: MOLM-13, 72 h. The method, boiled down:
as §1

Data set [6] in a line: Antiproliferative activity against human HMC1 cells expressing FLT3-delta599 mutant after 72 hrs by WST-1 assay. The conditions noted are these: HMC1, 72 h. It counts as functional. The method, boiled down:
as §1

For data set [7], the system named is Mus musculus. Kind of data set: Toxicity to human MOLM13 cells xenografted SCID mouse assessed as mortality at 100 mg/kg, po bid after 5 days. In kind it is organism-based, MOLM-13. Set-up: dose 100 mg/kg, route oral. The conditions noted are these: in vivo, 120 h. The method, boiled down: (§3)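 MOLM-13 cells implanted subcutaneously in SCID mice. Compound given orally twice daily for 5 days at 50, 100 or 200 mg/kg, alongside an untreated control group. Mortality was scored per dose group, together with tumor volume as treated/control ratio and relative to day-0 volume.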

Data set [8] has as its system MOLM-13. Description: Antitumor activity against human MOLM13 cells xenografted in po dosed SCID mouse assessed as tumor volume ratio administered bid for 5 days. In kind it is functional, organism-based. The gist of the method: as §2
Data set [9] deals with Mus musculus. Kind of data set: Toxicity to human MOLM13 cells xenografted SCID mouse assessed as mortality at 50 mg/kg, po bid after 5 days. Details: dose 50 mg/kg, route oral. The conditions noted are these: in vivo, 120 h. In kind it is organism-based, MOLM-13. The method, boiled down:
as §3

The test system of data set [10] is MOLM-13. Kind of data set: Antitumor activity against human MOLM13 cells xenografted in po dosed SCID mouse assessed as regression tumor volume ratio administered bid for 5 days. It counts as functional, organism-based. The method, boiled down:
as §2

Data set [11] has as its system Mus musculus. Description: Toxicity to human MOLM13 cells xenografted SCID mouse assessed as body weight loss at 200 mg/kg, po bid after 5 days. In kind it is organism-based, MOLM-13. Details: dose 200 mg/kg, route oral. The conditions noted are these: in vivo, 120 h. The gist of the method:
as §2

The test system of data set [12] is MOLM-13. Description: Antitumor activity against human MOLM13 cells xenografted in SCID mouse assessed as minimal regressive tumor volume ratio at 200 mg/kg, po bid treated for 5 days measured after 10 days relative to control. It counts as functional. The method, boiled down: as §2
The test system of data set [13] is MOLM-13. Kind of data set: Antitumor activity against human MOLM13 cells xenografted in SCID mouse assessed as minimal tumor volume ratio at 100 mg/kg, po bid treated for 5 days measured after 7 days relative to control. It counts as functional. The gist of the method: as §2
For data set [14], the system named is Mus musculus. Description: Toxicity to human MOLM13 cells xenografted SCID mouse assessed as mortality at 200 mg/kg, po bid after 5 days. It counts as organism-based, MOLM-13. Details: dose 200 mg/kg, route oral. The conditions noted are these: in vivo, 120 h. The gist of the method: as §3
The target of data set [15] is T1, Receptor-type tyrosine-protein kinase FLT3 (Homo sapiens, UniProt P36888).
T1 sequence (P36888 whole entry): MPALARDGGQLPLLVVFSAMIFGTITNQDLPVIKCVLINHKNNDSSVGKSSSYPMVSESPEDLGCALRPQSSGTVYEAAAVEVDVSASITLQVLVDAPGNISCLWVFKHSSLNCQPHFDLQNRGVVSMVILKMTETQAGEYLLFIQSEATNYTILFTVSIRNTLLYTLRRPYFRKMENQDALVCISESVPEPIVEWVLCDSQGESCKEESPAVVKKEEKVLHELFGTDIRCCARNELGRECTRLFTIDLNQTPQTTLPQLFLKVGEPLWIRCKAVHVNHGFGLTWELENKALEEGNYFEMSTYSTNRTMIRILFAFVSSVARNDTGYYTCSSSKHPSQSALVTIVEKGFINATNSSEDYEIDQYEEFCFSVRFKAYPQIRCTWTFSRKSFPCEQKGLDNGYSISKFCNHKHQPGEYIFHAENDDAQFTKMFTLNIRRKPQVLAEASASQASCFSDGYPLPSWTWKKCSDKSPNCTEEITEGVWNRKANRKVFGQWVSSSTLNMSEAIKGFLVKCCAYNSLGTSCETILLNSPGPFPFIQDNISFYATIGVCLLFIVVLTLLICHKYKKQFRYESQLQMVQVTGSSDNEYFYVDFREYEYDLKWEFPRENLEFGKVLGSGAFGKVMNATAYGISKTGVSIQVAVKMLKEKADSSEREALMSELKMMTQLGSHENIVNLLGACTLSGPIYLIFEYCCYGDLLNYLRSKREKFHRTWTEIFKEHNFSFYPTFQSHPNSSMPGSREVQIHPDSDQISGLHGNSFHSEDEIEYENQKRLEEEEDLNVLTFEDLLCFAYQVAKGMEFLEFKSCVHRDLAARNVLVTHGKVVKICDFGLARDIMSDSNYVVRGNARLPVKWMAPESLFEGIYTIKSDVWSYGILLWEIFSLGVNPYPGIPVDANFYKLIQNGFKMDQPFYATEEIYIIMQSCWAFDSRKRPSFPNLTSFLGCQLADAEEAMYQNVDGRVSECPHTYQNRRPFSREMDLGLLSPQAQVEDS
Kind of data set: Inhibition of GST-tagged FLT3 by ELISA.

Data set [16] relates to MOLM-13. Description: Antitumor activity against human MOLM13 cells xenografted in SCID mouse assessed as minimal tumor volume ratio at 50 mg/kg, po bid treated for 5 days measured after 7 days relative to control. It counts as functional. The method, boiled down:
as §2

Data set [17] is described as follows: Metabolic stability in human liver microsomes.

Usually GI50 stands for the concentration at which growth is held to half of that of the control. For `CCCNc1nc(NCCc2ccncc2)ncc1-c1nnc(CN2CCNCC2)o1`, the GI50 turned out to be 9.11 µM in data set [1], 0.065 µM in data set [2], 0.029 µM with MOLM-13 [5] and 0.074 µM in data set [6]. For the same compound, the Ratio is on record as 0.571 in the data set on MOLM-13 [3] and 0.098 with MOLM-13 [12]. For the same compound, the figures for the T/C in the data set on MOLM-13 [4] and in the data set with MOLM-13 [13] were 0.006 and 0.1, respectively. Further, in the data set on Liver microsomes, the clearance is 18.3 mL/min/kg. For the same compound, the Activity result is “Non-toxic” with Mus musculus [7]; “Dose-dependent effect” with MOLM-13 [8]; “Non-toxic” in the data set on Mus musculus [9]; “Dose-dependent effect” with MOLM-13 [10]; “Non-toxic” with Mus musculus [11]; “Non-toxic” in the data set on Mus musculus [14].
The term IC50 denotes the concentration that gives 50% inhibition. Read a low IC50 as inhibition by little substance. With `CCCNc1nc(NCCc2ccncc2)ncc1-c1nnc(C2CC2)o1`, the GI50 is 4.32 µM in [1], 0.052 µM in [2], 0.036 µM in the data set with MOLM-13 [5] and 0.036 µM in data set [6]. The compound also registered an IC50 in [15] of 0.0049 µM. In the data set with Liver microsomes, the clearance is 217 mL/min/kg. Further, the Activity entry in the data set on Mus musculus [9] is reported as “Non-toxic”; in the data set on Mus musculus [11], “Non-toxic”; in data set [17], “Unstable”. In addition, the figures for the T/C with MOLM-13 [16] and in the data set on MOLM-13 [13] were 0.47 and 0.34, respectively.
